Assay results reported in article PMC5271563 (ChemMedChem, 2016).
Entries after “also recorded” stand apart in the source; their conditions may differ. Blank lines part the entries; values can stand above or below the compound they belong to.

Experiments:
[1] = molecular target: T1, hCD44(21–178) (Homo sapiens, UniProt P16070); assay: Isothermal Titration Calorimetry; assay type: binding; conditions: 23°C, pH 6.7, 5% DMSO
[2] = molecular target: T1, hCD44(21–178); assay: NMR binding: 2D [1H,15N]-sofast-HMQC / 1D 1H-aliphatic spectra of 15N-hCD44; conditions: for binding by 2D [1H,15N]-sofast-HMQC: 20 μM 15N-hCD44(21–178)
Method in brief: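 Human CD44 HA-binding domain (Q21–V178) was expressed in E. coli BL21(DE3) gold pLysS in M9 with 15NH4Cl, refolded from urea-solubilised inclusion bodies, and purified as monomer by size exclusion. 2D [1H,15N]-sofast-HMQC (48 scans) and 1D 1H (128 scans) spectra were recorded at 300 K in 50 mM phosphate, 150 mM NaCl, 0.02% NaN3, pH 6.7. Spectra were compared with and without test peptide.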

[3] = molecular target: T1, hCD44(21–178); assay: ITC competition; assay type: binding
[4] = molecular target: T1, hCD44(21–178); assay: Saturation Transfer Difference; assay type: binding; conditions: saturating for 2 seconds at −0.28 ppm
Method in brief: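 STD spectra used 128 scans, with 2 s saturation on-resonance at −0.28 ppm and off-resonance reference at −10 ppm. Samples contained hCD44(21–178) and test ligand, with HA8 as positive control. Conditions: 300 K in 50 mM phosphate, 150 mM NaCl, 0.02% NaN3, pH 6.7, on a 600 or 700 MHz spectrometer with cryoprobe.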

[5] = molecular target: T1, hCD44(21–178); assay: NMR displacement / ternary binding experiments by 2D [1H,15N]-sofast-HMQC
[6] = tested on: DF1485 antibody; assay: 2D [1H,13C]-HSQC of 13C-A6 peptide with antibody; assay type: binding, mouse; conditions: 5 μM 13C-A6 peptide, 4 μM DF1485
Method in brief: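 Test peptide carries a 13C-labelled N-acetyl methyl. 2D [1H,13C]-HSQC spectra were recorded without and with the mouse anti-CD44 monoclonal antibody DF1485 ([…]), using 64 scans and 4096 × 128 complex points. Conditions: 300 K, 600 or 700 MHz with cryoprobe, 50 mM phosphate, 150 mM NaCl, 0.02% NaN3, pH 6.7. Read-out was broadening or chemical shift change of the methyl signal.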

[7] = Solubility under binding study conditions; assay type: physicochemical; conditions: under the binding study conditions

T1 sequence (P16070 21-178): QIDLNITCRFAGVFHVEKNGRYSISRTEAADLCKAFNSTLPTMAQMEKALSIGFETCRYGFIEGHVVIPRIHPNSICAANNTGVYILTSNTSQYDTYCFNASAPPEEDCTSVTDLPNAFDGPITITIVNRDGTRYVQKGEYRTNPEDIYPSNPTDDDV

- enthalpy of binding ΔH (ITC) ([1]; hCD44 73 μM titrated with 1.6 mM HA8): -0.7 kcal/mol
- chemical shift perturbations in 2D [1H,15N]-sofast-HMQC ([2]; 20 μM hCD44(21–178), 220 μM HA8, 300 K, pH 6.7): widespread perturbations
- ΔH of HA8 binding in presence of compound 3 (ITC) ([3]; 750-fold molar excess (55 mM) compound 3): -0.83 kcal/mol
- Kd of HA8 in presence of compound 3 (ITC) ([3]; hCD44(21–178) incubated with 750-fold molar excess (55 mM) compound 3, titrated with 1.6 mM HA8, 23°C, pH 6.7, 5% DMSO): 37.5 µM
- STD effect [4]: significant STD effect
Compound: CC(=O)N[C@H]1[C@H](O[C@H]2[C@H](O)[C@@H](O)[C@H](O[C@H]3[C@H](O)[C@@H](CO)O[C@@H](O[C@H]4[C@H](O)[C@@H](O)[C@H](O[C@H]5[C@H](O)[C@@H](CO)O[C@@H](O[C@H]6[C@H](O)[C@@H](O)[C@H](O[C@H]7[C@H](O)[C@@H](CO)OC(O)[C@@H]7NC(C)=O)O[C@@H]6C(=O)O)[C@@H]5NC(C)=O)O[C@@H]4C(=O)O)[C@@H]3NC(C)=O)O[C@@H]2C(=O)O)O[C@H](CO)[C@@H](O)[C@@H]1O[C@@H]1O[C@H](C(=O)O)[C@@H](O)[C@H](O)[C@H]1O (stereo partly drawn) [HA8, [GlcNAc-GlcUA]4]

Compound: Ac-KPSSPPEE-NH2 [A6 Peptide]
- direct interaction by ITC ([1]; hCD44 73 μM titrated with 1 mM A6 peptide): absence of direct interactions
- binding by 2D [1H,15N]-sofast-HMQC ([2]; 500 μM A6 peptide, pH 6.7, listed as A6): could not observe any significant binding
- binding by 2D [1H,15N]-sofast-HMQC ([2]; 500 μM A6 peptide, pH 6.7, listed as A6-peptide): absence of appreciable binding
- binding by 2D [1H,15N]-sofast-HMQC ([2]; 500 μM A6 peptide, pH 6.7, listed as A6 peptide): No appreciable binding
- displacement of DF1485 antibody from hCD44(21–178) ([5]; 10 μM 15N-hCD44(21–178), 10 μM DF1485, addition of 500 μM A6 peptide): not displaced
- binding to hCD44 in complex with HA8 ([5]; A6, 15N-labeled hCD44(21–178)): did not observe significant binding
- interaction between 13C-A6 peptide and DF1485 antibody [6]: no appreciable binding

- binding by 2D [1H,15N]-sofast-HMQC ([2]; 400 μM peptide): no significant binding
Compound: Ac-SRPQGPFL-NH2

- binding by 2D [1H,15N]-sofast-HMQC ([2]; 200 μM A5G27): no evidence of binding
Compound: H-RLVSYNGIIFFLK-NH2 [A5G27]
- solubility [7]: limited solubility; also recorded: fairly low solubility
